Reference: ChEMBL document CHEMBL5137074 (J Med Chem, 2022)

Assays:
[1] = target: T1, Membrane-associated tyrosine- and threonine-specific cdc2-inhibitory kinase (Homo sapiens, UniProt Q99640)
T1 sequence (Q99640 whole entry): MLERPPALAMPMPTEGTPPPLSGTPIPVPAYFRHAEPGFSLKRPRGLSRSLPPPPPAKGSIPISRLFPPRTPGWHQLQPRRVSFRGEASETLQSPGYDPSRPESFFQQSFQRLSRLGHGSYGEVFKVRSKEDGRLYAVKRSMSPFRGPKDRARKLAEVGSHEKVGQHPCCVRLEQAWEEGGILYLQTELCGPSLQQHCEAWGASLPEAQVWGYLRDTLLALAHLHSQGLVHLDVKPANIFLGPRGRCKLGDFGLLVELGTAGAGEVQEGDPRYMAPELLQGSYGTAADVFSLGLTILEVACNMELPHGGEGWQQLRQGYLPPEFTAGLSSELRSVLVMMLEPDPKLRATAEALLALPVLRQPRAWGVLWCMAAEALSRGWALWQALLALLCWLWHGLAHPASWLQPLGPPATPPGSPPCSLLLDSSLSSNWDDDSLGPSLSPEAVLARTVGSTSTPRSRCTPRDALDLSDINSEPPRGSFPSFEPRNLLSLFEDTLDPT

[2] = target: Cytochrome P450 2D6 (Homo sapiens, UniProt P10635); assay: Inhibition of CYP2D6 (unknown origin)
[3] = target: T2, Cytochrome P450 3A4 (Homo sapiens, UniProt P08684); assay: Induction of CYP3A4 in human hepatocytes at 3 uM relative to rifampicin; assay type: ADME, cell-based, Hepatocyte
How it was run: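 Single-donor human hepatocytes exposed at 3 μM. CYP3A4 induction expressed as % of the 10 μM rifampicin positive control.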

[4] = Apparent permeability across apical to basolateral side in human Caco-2 cells
[5] = Plasma protein binding in human at 1 uM; assay type: ADME, cell-free
How it was run: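 Plasma protein binding measured at 1 μM compound in human plasma, with rat plasma run alongside.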

[6] = rat, in vivo, iv, 1 mg/kg, 24 h
[7] = rat, in vivo, po, 5 mg/kg, 24 h
[8] = target: Cytochrome P450 2C9 (Homo sapiens, UniProt P11712); assay: Inhibition of CYP2C9 (unknown origin)
[9] = Metabolic stability in human hepatocytes assessed as intrinsic clearance measured per 10^6 cells
[10] = Oral bioavailability in Beagle dog at 1 mg/kg measured upto 24 hrs by reversed phase LCMS analysis; assay type: ADME, organism-based, Canis lupus familiaris; conditions: in vivo
[11] = Plasma protein binding in rat at 1 uM
[12] = Oral bioavailability in CD-1 mouse at 2.5 to 5 mg/kg measured upto 24 hrs by HPLC-LCMS analysis; assay type: ADME, organism-based; conditions: in vivo, dose 2.5-5 mg/kg
How it was run: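 Female CD1 mice (20–30 g) dosed IV at 1 mg/kg as a solution. Oral dosing at 2.5 or 5 mg/kg as a suspension in 0.5% methyl cellulose. […] Non-compartmental analysis.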

[13] = Oral bioavailability in Cynomolgous monkey at 1 mg/kg measured upto 24 hrs by reversed phase LCMS analysis; assay type: ADME, organism-based, Macaca fascicularis; conditions: cynomolgus monkey, in vivo
[14] = target: T2, Cytochrome P450 3A4; assay: Inhibition of CYP3A4 (unknown origin)
[15] = target: Wee1-like protein kinase (Homo sapiens, UniProt P30291); assay: Inhibition of WEE1 (unknown origin)
[16] = target: T3, Ephrin type-B receptor 3 (Homo sapiens, UniProt P54753); assay: Inhibition of full length Nano-luc fused EPHB3 in human HEK-293T cells incubated for 2 hrs by cell based NanoBRET target engagement assay
T3 sequence (P54753 whole entry): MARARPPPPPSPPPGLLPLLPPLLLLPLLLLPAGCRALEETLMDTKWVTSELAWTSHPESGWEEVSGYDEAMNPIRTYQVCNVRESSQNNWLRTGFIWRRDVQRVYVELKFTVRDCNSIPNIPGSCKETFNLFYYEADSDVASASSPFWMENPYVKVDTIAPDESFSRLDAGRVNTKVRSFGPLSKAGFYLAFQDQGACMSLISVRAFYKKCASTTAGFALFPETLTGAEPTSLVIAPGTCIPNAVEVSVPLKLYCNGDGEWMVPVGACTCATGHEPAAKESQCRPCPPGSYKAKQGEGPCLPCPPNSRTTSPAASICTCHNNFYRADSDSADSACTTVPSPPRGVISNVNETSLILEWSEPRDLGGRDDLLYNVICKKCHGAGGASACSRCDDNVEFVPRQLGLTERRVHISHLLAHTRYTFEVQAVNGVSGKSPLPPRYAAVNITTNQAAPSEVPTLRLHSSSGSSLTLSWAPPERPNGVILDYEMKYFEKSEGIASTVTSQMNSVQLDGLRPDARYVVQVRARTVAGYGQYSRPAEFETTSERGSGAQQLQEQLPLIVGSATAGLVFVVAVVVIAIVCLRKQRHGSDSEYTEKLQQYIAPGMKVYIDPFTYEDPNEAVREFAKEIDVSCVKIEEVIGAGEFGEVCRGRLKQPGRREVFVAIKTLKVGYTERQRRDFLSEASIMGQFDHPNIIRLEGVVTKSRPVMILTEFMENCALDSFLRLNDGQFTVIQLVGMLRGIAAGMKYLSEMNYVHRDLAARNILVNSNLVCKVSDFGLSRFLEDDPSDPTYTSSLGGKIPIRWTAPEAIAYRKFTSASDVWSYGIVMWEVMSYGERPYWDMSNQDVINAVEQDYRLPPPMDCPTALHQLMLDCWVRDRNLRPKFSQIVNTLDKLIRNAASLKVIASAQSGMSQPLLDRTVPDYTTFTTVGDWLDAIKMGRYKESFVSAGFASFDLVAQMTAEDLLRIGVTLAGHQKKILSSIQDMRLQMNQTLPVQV
How it was run: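 HEK293T cells transiently transfected with the NanoLuc–kinase fusion vector plus carrier DNA and left overnight at 37 °C/5% CO2. Cells were resuspended in phenol red-free Opti-MEM at 17000 cells/well with the tracer. They were then exposed to compound for 2 h at 37 °C, and substrate/inhibitor mix was added. Acceptor (610 nm) and donor (450 nm) emissions were read.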

Chain of Wee1-like protein kinase (P30291 whole entry, the tested form may be a part): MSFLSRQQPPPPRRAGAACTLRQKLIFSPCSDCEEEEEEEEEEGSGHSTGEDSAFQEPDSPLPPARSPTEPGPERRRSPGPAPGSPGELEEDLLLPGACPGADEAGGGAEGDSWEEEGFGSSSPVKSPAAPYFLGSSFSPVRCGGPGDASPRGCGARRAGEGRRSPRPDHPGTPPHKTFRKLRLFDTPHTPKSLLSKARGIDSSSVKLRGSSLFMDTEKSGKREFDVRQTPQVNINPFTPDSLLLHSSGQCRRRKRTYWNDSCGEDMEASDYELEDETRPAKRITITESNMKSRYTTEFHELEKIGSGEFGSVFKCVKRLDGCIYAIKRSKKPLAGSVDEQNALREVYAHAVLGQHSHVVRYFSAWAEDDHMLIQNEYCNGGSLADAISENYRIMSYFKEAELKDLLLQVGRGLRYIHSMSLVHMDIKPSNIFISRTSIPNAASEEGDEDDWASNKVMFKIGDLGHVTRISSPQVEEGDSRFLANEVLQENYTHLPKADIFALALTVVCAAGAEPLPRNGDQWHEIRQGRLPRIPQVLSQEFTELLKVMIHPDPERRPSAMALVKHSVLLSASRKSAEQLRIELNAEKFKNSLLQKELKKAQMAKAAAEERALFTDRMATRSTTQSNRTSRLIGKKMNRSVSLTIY
T2 sequence (P08684 whole entry): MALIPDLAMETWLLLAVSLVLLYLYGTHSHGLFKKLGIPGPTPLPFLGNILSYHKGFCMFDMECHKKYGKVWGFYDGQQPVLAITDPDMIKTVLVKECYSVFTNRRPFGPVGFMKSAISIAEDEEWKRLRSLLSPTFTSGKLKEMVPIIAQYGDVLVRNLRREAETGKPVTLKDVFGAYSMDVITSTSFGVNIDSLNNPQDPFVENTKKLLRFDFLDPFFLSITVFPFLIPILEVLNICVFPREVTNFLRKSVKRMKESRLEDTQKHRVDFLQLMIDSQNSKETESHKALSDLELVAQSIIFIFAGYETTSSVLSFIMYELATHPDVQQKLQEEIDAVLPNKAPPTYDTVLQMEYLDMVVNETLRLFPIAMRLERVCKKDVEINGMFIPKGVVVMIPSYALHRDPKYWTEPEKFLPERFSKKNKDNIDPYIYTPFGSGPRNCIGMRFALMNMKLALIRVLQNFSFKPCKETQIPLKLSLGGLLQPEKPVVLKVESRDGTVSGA
Chain of Cytochrome P450 2C9 (P11712 whole entry): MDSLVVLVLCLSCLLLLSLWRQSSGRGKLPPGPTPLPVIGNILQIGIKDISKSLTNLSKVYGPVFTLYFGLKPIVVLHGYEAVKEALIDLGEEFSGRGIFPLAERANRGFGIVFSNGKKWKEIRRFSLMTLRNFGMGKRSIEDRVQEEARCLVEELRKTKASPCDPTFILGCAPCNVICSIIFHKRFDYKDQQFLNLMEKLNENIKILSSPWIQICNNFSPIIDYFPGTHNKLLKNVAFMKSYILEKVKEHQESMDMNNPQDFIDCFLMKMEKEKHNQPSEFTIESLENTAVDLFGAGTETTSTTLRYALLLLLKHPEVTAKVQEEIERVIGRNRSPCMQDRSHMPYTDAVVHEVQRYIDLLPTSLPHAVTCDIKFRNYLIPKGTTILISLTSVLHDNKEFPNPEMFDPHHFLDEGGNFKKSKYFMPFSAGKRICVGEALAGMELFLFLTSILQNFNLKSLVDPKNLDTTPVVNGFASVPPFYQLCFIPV
Chain of Cytochrome P450 2D6 (P10635 whole entry): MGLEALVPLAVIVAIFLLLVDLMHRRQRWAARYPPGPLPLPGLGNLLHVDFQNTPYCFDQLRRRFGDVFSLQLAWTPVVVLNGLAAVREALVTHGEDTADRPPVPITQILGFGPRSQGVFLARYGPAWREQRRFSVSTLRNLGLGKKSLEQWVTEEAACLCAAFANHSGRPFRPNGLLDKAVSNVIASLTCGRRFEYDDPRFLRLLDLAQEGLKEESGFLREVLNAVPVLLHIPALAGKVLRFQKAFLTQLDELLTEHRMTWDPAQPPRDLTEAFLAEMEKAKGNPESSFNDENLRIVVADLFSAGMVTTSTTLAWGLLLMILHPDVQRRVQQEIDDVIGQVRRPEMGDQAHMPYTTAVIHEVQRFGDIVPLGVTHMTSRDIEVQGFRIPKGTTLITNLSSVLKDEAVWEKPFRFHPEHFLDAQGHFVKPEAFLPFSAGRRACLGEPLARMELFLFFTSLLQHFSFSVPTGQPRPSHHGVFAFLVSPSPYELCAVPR

Compound `Cc1ccc(Cl)c(C)c1-n1c(N)c(C(N)=O)c2nc3ccccc3nc21` has an IC50 [1] of over 20000 nM.
`Cc1ccc(O)c(C)c1-n1c(N)c(C(N)=O)c2nc3cccc(C4=CCCC4)c3nc21` showed an IC50 [1] of under 3 nM.
In the case of `Cc1ccc(N)cc1-n1c(N)c(C(N)=O)c2nc3ccccc3nc21`, the IC50 [1] is reported as over 20000 nM.
For `Cc1ccc(O)c(C)c1-n1c(N)c(C(N)=O)c2cc(Cl)cnc21`, the IC50 [2] was over 30000 nM, the Activity [3] was 26.7% and the Papp [4] was 18.3 10^-6 cm/s. The PPB [5] was 89.6%, the CL free [6] was 215 mL/min/kg and the F [7] was 37%. For the same compound, the IC50 [8] was 26000 nM, the hepatocyte CLint [9] was 4.5 µL/min/1e6 cells and the F [10] was 33%. The PPB [11] was 88.1%, the F [12] was 21% and the F [13] was 32%. It also gave an IC50 [14] of over 30000 nM.
`Cc1cnc2c(c1)c(C(N)=O)c(N)n2-c1c(C)ccc(O)c1C` gave a CL free [6] of 76 mL/min/kg, an F [7] of 62% and a PPB [11] of 73.8%.
For `Cc1ccccc1-n1c(N)c(C(N)=O)c2nc3ccccc3nc21`, the IC50 [1] was over 20000 nM.
Compound `Cc1c(O)ccc(Cl)c1-n1c(N)c(C(N)=O)c2nc3ccccc3nc21` has an IC50 [15] of 230 nM.
For `Cc1ccc(O)c(Cl)c1-n1c(N)c(C(N)=O)c2nc3ccccc3nc21`, the IC50 [16] was 7 nM and the IC50 [15] was 940 nM.
For `NC(=O)c1c(N)n(-c2cccc3[nH]ncc23)c2nc3ccccc3nc12`, the IC50 [15] was 5200 nM.
With `Cc1ccc(O)c(C)c1-n1c(N)c(C(N)=O)c2cc(Cl)c(C)nc21` the CL free [6] was 731 mL/min/kg, the F [7] was 24% and the PPB [11] was 93.1%.
Compound `Cc1ccc(O)c(C)c1-n1c(N)c(C(N)=O)c2nc3cccc(-c4ccnn4C)c3nc21` has an IC50 [1] of under 3 nM.
Compound `Cc1ccc(O)c(C)c1-n1c(N)c(C(N)=O)c2nc3cccc(Br)c3nc21` has an IC50 [1] of under 3 nM.
In the case of `NC(=O)c1c(N)n(-c2cccc3[nH]nnc23)c2nc3ccccc3nc12`, the IC50 [1] is reported as over 20000 nM.
`NC(=O)c1c(N)n(-c2c(Cl)ccc(O)c2Cl)c2nc3ccccc3nc12` gave an IC50 [15] of 220 nM.
